This passage reports inhibition of growth results from ChEMBL document CHEMBL3045743, “Synthesis and herbicidal activity of isoindoline-1,3-dione substituted benzoxazinone derivatives containing a carboxylic ester group” (J Agric Food Chem, 2009).

What all share (format): functional
Assay [1] relates to Amaranthus. The assay can be described thus: Post-emergence herbicidal activity against Amaranthus ascendens assessed as growth inhibition at 75 g.a.i./ha applied at two-leaf stage measured after 15 days. The note with it: 360 h, read-out: GI. In short, it runs like this:
(§1)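 Pot-grown weeds sown 5 mm deep in greenhouse clay soil (pH 6.5, 1.7% organic matter, CEC 12.9 cmol/kg) at 22-25 °C. Stock diluted with water and sprayed post-emergence: dicots at 2-leaf stage, monocots at 1-leaf stage. Untreated and DMF solvent controls were included. % growth inhibition was scored visually versus untreated controls after 15 days. Triplicates averaged.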

In assay [2] the test system is Setaria viridis. Briefly: Pre-emergence herbicidal activity against Setaria viridis (green foxtail) assessed as growth inhibition at 75 g.a.i./ha applied 24 hr after seeds were sown measured after 15 days. The note with it: read-out: GI. In short, it runs like this: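 Preliminary pre-emergence screen at a single rate of 75 g a.i./ha. Stock diluted with water and sprayed on greenhouse pots 24 h after seeds were sown 5 mm deep in clay soil (pH 6.5, 1.7% organic matter); grown at 22-25 °C. Untreated and DMF solvent controls included; triplicate. Visual % growth inhibition vs untreated after 15 days, averaged and banded (>80% top band).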

Assay [3] has as its system Setaria viridis. Briefly: Post-emergence herbicidal activity against Setaria viridis (green foxtail) assessed as growth inhibition at 75 g.a.i./ha applied at one-leaf stage measured after 15 days. The note with it: 360 h, read-out: GI. In short, it runs like this: as §1
The test system of assay [4] is Digitaria sanguinalis. Briefly: Pre-emergence herbicidal activity against Digitaria sanguinalis (hairy crabgrass) assessed as growth inhibition at 75 g.a.i./ha applied 24 hr after seeds were sown measured after 15 days. The note with it: read-out: GI. In short, it runs like this: (§2)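 Weeds sown 5 mm deep in pots of greenhouse clay soil (pH 6.5, 37.5% clay, CEC 12.9 cmol/kg) and grown at 22-25 °C. Water-diluted formulation was applied pre-emergence 24 h after sowing. Untreated and DMF solvent controls were included. Growth inhibition was visually rated in % against untreated controls after 15 days, as the mean of triplicates.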

Assay [5] has as its system Abutilon theophrasti. The assay can be described thus: Post-emergence herbicidal activity against Abutilon theophrasti (velvetleaf) assessed as growth inhibition at 75 g.a.i./ha applied at two-leaf stage measured after 15 days. The note with it: 360 h, read-out: GI. In short, it runs like this: as §1
The subject of assay [6] is Digitaria sanguinalis. Briefly: Post-emergence herbicidal activity against Digitaria sanguinalis (hairy crabgrass) assessed as growth inhibition at 75 g.a.i./ha applied at one-leaf stage measured after 15 days. The note with it: 360 h, read-out: GI. In short, it runs like this: as §1
The test system of assay [7] is Chenopodium album. The assay can be described thus: Post-emergence herbicidal activity against Chenopodium album assessed as growth inhibition at 75 g.a.i./ha applied at two-leaf stage measured after 15 days. The note with it: 360 h, read-out: GI. In short, it runs like this: as §1
The test system of assay [8] is Echinochloa crus-galli. The assay can be described thus: Pre-emergence herbicidal activity against Echinochloa crus-galli (barnyard grass) assessed as growth inhibition at 75 g.a.i./ha applied 24 hr after seeds were sown measured after 15 days. The note with it: read-out: GI. In short, it runs like this: as §2
The subject of assay [9] is Amaranthus. Briefly: Pre-emergence herbicidal activity against Amaranthus ascendens assessed as growth inhibition at 75 g.a.i./ha applied 24 hr after seeds were sown measured after 15 days. The note with it: read-out: GI. In short, it runs like this: as §2
Assay [10] deals with Chenopodium album. Briefly: Pre-emergence herbicidal activity against Chenopodium album assessed as growth inhibition at 75 g.a.i./ha applied 24 hr after seeds were sown measured after 15 days. The note with it: read-out: GI. In short, it runs like this:
as §2

Assay [11] has as its system Abutilon theophrasti. Briefly: Pre-emergence herbicidal activity against Abutilon theophrasti (velvetleaf) assessed as growth inhibition at 75 g.a.i./ha applied 24 hr after seeds were sown measured after 15 days. The note with it: read-out: GI. In short, it runs like this:
as §2

In assay [12] the test system is Echinochloa crus-galli. The assay can be described thus: Post-emergence herbicidal activity against Echinochloa crus-galli (barnyard grass) assessed as growth inhibition at 75 g.a.i./ha applied at one-leaf stage measured after 15 days. The note with it: 360 h, read-out: GI. In short, it runs like this:
as §1

As to `CCOC(=O)C(C)(C)N1C(=O)C(C)Oc2cc(F)c(N3C(=O)C4=C(CCCC4)C3=O)cc21` (centres undefined), the inhibition of growth at 75 g/ha in assay [1] was > 80%; in assay [2] it was < 50%; in assay [3], 50%; in assay [4] it was < 50%; in assay [5] it was > 80%; in assay [6], 50%. Also, the inhibition of growth at 75 g/ha in assay [7] was > 80%; in assay [8], < 50%; in [9], 50%; in assay [10] it was < 50%; in assay [11] it was < 50%; in assay [12], 50%.
`COC(=O)CN1C(=O)COc2cc(F)c(N3C(=O)C4=C(CCCC4)C3=O)cc21`: the inhibition of growth at 75 g/ha in [1] was > 80%; in assay [2] it was < 50%; in [3] it was 50%; in assay [4], < 50%; in assay [5] it was > 80%; in assay [6] it was 50%. Besides, the inhibition of growth at 75 g/ha was > 80% in assay [7]; < 50% in assay [8]; 50% in assay [9]; 50% in assay [10]; 50% in assay [11]; 50% in assay [12].
Consider `CCOC(=O)C(CC)N1C(=O)COc2cc(F)c(N3C(=O)C4=C(CCCC4)C3=O)cc21` (centres undefined), for which the inhibition of growth at 75 g/ha is > 80% in assay [1]; 50% in assay [2]; 50% in [3]; 50% in assay [4]; > 80% in assay [5]; 50% in assay [6]. Besides, the inhibition of growth at 75 g/ha in [7] was > 80%; in [8] it was 50%; in assay [9], 50%; in [10], 50%; in [11], > 80%; in assay [12], 50%.
Consider `COC(=O)CN1C(=O)C(C)Oc2cc(F)c(N3C(=O)C4=C(CCCC4)C3=O)cc21` (centres undefined), for which the inhibition of growth at 75 g/ha in assay [1] was > 80%; in [2], < 50%; in assay [3] it was 50%; in [4], < 50%; in assay [5] it was > 80%; in [6], 50%. Also, the inhibition of growth at 75 g/ha in assay [7] is > 80%; in assay [8], < 50%; in assay [9] it was > 80%; in [10], > 80%; in assay [11], > 80%; in assay [12], < 50%.
Regarding `CCOC(=O)C(C)N1C(=O)COc2cc(F)c(N3C(=O)c4cc(Cl)c(Cl)cc4C3=O)cc21` (centres undefined), the inhibition of growth at 75 g/ha in [1], in [2], in assay [3], in [4], in assay [5] and in assay [6] was < 50% throughout. In addition, the inhibition of growth at 75 g/ha is 50% in [7]; < 50% in assay [8]; < 50% in [9]; < 50% in [10]; < 50% in [11]; < 50% in assay [12].
In the case of `CCOC(=O)CN1C(=O)C(C)Oc2cc(F)c(N3C(=O)C4=C(CCCC4)C3=O)cc21` (centres undefined), the inhibition of growth at 75 g/ha in [1] was > 80%; in [2] it was < 50%; in assay [3], < 50%; in assay [4], < 50%; in assay [5], > 80%; in assay [6], < 50%. Further, the inhibition of growth at 75 g/ha in assay [7] was > 80%; in [8] it was < 50%; in [9], > 80%; in assay [10] it was > 80%; in [11], > 80%; in assay [12], < 50%.
On to `COC(=O)C(C)N1C(=O)COc2cc(F)c(N3C(=O)C4=C(CCCC4)C3=O)cc21` (centres undefined), for which the inhibition of growth at 75 g/ha is > 80% in assay [1]; < 50% in assay [2]; > 80% in [3]; < 50% in [4]; > 80% in assay [5]; > 80% in [6]. In addition, the inhibition of growth at 75 g/ha in assay [7] was > 80%; in assay [8] it was < 50%; in assay [9], 50%; in assay [10], 50%; in [11] it was > 80%; in assay [12], > 80%.
For the compound `CCOC(=O)CN1C(=O)COc2cc(F)c(N3C(=O)C4=C(CCCC4)C3=O)cc21`, the inhibition of growth at 75 g/ha is > 80% in assay [1]; < 50% in [2]; < 50% in assay [3]; < 50% in assay [4]; > 80% in [5]; < 50% in [6]. Moreover, the inhibition of growth at 75 g/ha in assay [7] was > 80%; in [8] it was < 50%; in [9], > 80%; in assay [10] it was > 80%; in assay [11] it was > 80%; in assay [12], < 50%.
Consider `CCOC(=O)C(C)N1C(=O)COc2cc(F)c(N3C(=O)C4=C(CCCC4)C3=O)cc21` (centres undefined), for which the inhibition of growth at 75 g/ha in assay [1] was > 80%; in assay [2], 50%; in [3], > 80%; in assay [4] it was 50%; in [5], > 80%; in [6] it was > 80%. Also, the inhibition of growth at 75 g/ha is > 80% in assay [7]; < 50% in [8]; > 80% in assay [9]; > 80% in assay [10]; > 80% in assay [11]; > 80% in assay [12].
On to `CCOC(=O)CN1C(=O)COc2cc(F)c(N3C(=O)c4cc(Cl)c(Cl)cc4C3=O)cc21`, for which the inhibition of growth at 75 g/ha in assay [1] was 50%; in assay [2] it was < 50%; in [3], < 50%; in assay [4], < 50%; in assay [5] it was 50%; in assay [6], < 50%. Also, the inhibition of growth at 75 g/ha in [7] is 50%; in [8], < 50%; in assay [9], < 50%; in assay [10], < 50%; in assay [11], < 50%; in [12], < 50%.
As to `COC(=O)C(C)N1C(=O)COc2cc(F)c(N3C(=O)c4ccccc4C3=O)cc21` (centres undefined), the inhibition of growth at 75 g/ha is > 80% in assay [1]; < 50% in assay [2]; 50% in assay [3]; < 50% in [4]; > 80% in assay [5]; 50% in assay [6]. The inhibition of growth at 75 g/ha in assay [7] is > 80%; in assay [8] it was < 50%; in assay [9] it was < 50%; in [10], < 50%; in assay [11], < 50%; in assay [12] it was 50%.
Regarding `CCOC(=O)C(c1ccccc1)N1C(=O)COc2cc(F)c(N3C(=O)C4=C(CCCC4)C3=O)cc21` (centres undefined), the inhibition of growth at 75 g/ha was > 80% in assay [1]; 50% in [2]; > 80% in [3]; 50% in assay [4]; > 80% in assay [5]; > 80% in assay [6]. For the same compound, the inhibition of growth at 75 g/ha in assay [7] was > 80%; in assay [8] it was < 50%; in [9], > 80%; in [10], > 80%; in assay [11], 50%; in assay [12] it was 50%.
